Measurements taken from the RNAGym collection of RNA variant scans (doi:10.1126/science.aae0568).
This sample holds only a part of the variants without activity.

B1: tRNA (parent)
chain: GUUCCGUUGGCGUAAUGGUAACGCGUCUCCCUCCUAAGGAGAAGACUGCGGGUUCGAGUCCCGUACGGAACG

Variants of: B1
Experiment: yeast fitness relative to wild type (ratio to wild type); higher = fitter; tRNA-Arg(CCU), competitive growth, 37 C, YPD
Summary of the method: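 Variants of the tRNA-Arg(CCU) gene, chemically synthesised with a 3% per-site mutation rate at 69 sites, were placed at the native genomic locus in Saccharomyces cerevisiae. The pooled strains were competed in YPD at 37°C for 24 hours in six parallel replicates. Gene amplicons from the start population and from each end population were read by 100-nucleotide paired-end sequencing. Darwinian fitness relative to wild type came from changes in genotype frequencies; genotypes needed ≥ 100 starting reads, and estimates < 0.5 were set to 0.5.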

Variant | yeast fitness
GUUCCGUUGGCGUAAUGGUAACGCGUCUCGCUCCUCAGGAGAAGACUGAGGGUUAGAGUCCCCUACGGCACG | 0.608
GUUCCGUUGGCGUAAUGGUAACGCGUCUCACUCCAAAGGAGGCGACUGCGGGUUCGAGUCCCGUACGGAACG | ≤ 0.5
GUUCCGUUGGCGUAAUGGUAACGCGUCUCACUCCUAAGGAGAAGACUACGGGUUCGAGUCCCGUACGGAACG | 1.06
GUUCCGUUGGCGUAAUGGUAACGCGUCUCGCUCCUACGGAGGAGACUGCGGGUUCGUGUCCCGUACGGAACG | 1.01
GUUCCGUUGGCGUAAUGGUAACGCGUCUCACUCCUAAGGAGAAGACUGCGGGAUCGAGUCCCGUACGGAACG | 0.618
GUUCCGUUGGCGUAAUGGUAACGCGUCUCACUCCUAAGGAGAAGACUGCGGGUUCGAGUUCCGUACGGAACG | 0.727
GUUCCGUUGGCGUAAUGGUAACGCGUCUCACUCCUAAGGAGAAGACUGCGGGUUCGAGUGCCGUACGGAACG | 0.635
GUUCCGUUGGCGUAAUGGUAACGCGUCUCACUCCUAAGGAGAAGACUGCGAACUCAAGUCGCGUACGGAACG | ≤ 0.5
GUUCCGUUGGCGUAAUGGUAACGCGUCUCACUCCUAAGGAGAAGACCGCGGGUUCGAGUCACGUCCGGAACG | ≤ 0.5
GUUCCGUUGGCGUAAUGGUAACGCGUCUCACUCCUAAGGAGAAGACUGCAGGUUCGAGUCCCGUACAGAACG | 0.543
GUUCCGUUGGCGUAAUGGUAACGCGUCUCACUCCUAAGGAGAAGACCGCGGGUUCGAGUCCCGUAUGGAUCG | ≤ 0.5
GUUCCGUUGGCGUAAUGGUAACGCGUCUCACACCUAAAGAGAAGACUGCGGGUUAGAGUCCCGUCCGGAACG | ≤ 0.5
GUUCCGUUGGCGUAAUGGUAACGCGUCUCACUCCUAAGGAGAAGACUGAGGGUUCGUGUCCCGUACGGAGCG | 0.509
GUUCCGUUGGCGUAAUGGUAACGCGUCUCACUCCUAAAGAGAAGACUGCGGGUUAGAGUCCCGUCCGGAACG | 0.58
GUUCCGUUGGCGUAAUGGUAACGCGUCUCACCCCUAAGGAGAAGACUGCGGGUUCGAGUCCCGUACGGAACG | 0.892
GUUCCGUUGGCGUAAUGGUAACGCGUCUCACGCCUAAGGAGAAGACUGCGGGUUCGAGUCCCGUACGGAACG | 0.624
GUUCCGUUGGCGUAAUGGUAACGCGUCUCACUCCUAAGGAGAACACUGCGGGUUCGAGACCCGUACGGUACG | 0.65
GUUCCGUUGGCGUAAUGGUAACGCGUCUCACUCCUAAGGAGAAGACUGCGGGUUCGAGUCCUGUACGGAUCG | 0.709
GUUCCGUUGGCGUAAUGGUAACGCGUCUCACUCCUAAGGAGAAGACUGCGGGUUCGAGUCACGUACGGAACG | 0.721

Variant | yeast fitness
GUUCCGUUGGCGUAAUGGUAACGCGUCUCACUCCUAAGGAGAAGACUGCGGGUUCGAGUCGCGUACGGAACG | 0.651
GUUCCGUUGGCGUAAUGGUAACGCGUCUCACUCCUAAGGACAAGGCUGCGGGUUCGAGUCCCGUACCGAACG | ≤ 0.5
GUUCCGUUGGCGUAAUGGUAACGCGUCUCACUCCUAAGGAGAAGACUGCGGGUUCGAGGCCCGUACGGGACG | 0.599
GUUCCGUUGGCGUAAUGGUAACGCGUCUCACUCCUAAGGAGAAGACUGCGGGUUCGAGCCCCGUACGGAACG | 0.863
GUUCCGUUGGCGUAAUGGUAACGCGUCUCACUCCUAAGGAGAAGACUGCGGGUUUGAGUCCCGUACGGACCG | 0.545
GUUCCGUUGGCGUAAUGGUAACGCGUCUCACUCCUAAGGAGAAGACUGCGGGUUCGAGUCCCUAACGGAACG | ≤ 0.5
GUUCCGUUGGCGUAAUGGUAACGCGUCUCACUCCUAAGGAGAAGACUGAGGGUUCGAGUCUCGUACGGAACG | ≤ 0.5
GUUCCGUUGGCGUAAUGGUAACGCGUCUCACUCCUAAGGAGAAGACUGGGGGUUCGAGUCCCGUACGGAACG | 0.798
GUUCCGUUGGCGUAAUGGUAACGCGUCUCACUCCUAAGGAGAAGACUGUGGGUUCGAGUCCCGUACGGAACG | 0.898
GUUCCGUUGGCGUAAUGGUAACGCGUCUCACUCCUAAGGAGAAGACUGCGGGUCCGAGUCCCGUACGGAACG | 0.811
GUUCCGUUGGCGUAAUGGUAACGCGUCUCGCUCCUGAGGAGAAGACUGCGGGAUCGAGUCCCGUACGAAACG | ≤ 0.5
GUUCCGUUGGCGUAAUGGUAACGCGUCUCACUCCUAAGGAGAAGACUGCAGGUUCGAGUCCCGUACGGCACG | 0.675
GUUCCGUUGGCGUAAUGGUAACGCGUCUCGCUCCUACGGAGAAGACUGCGGGUUCGAGUCCCGUACGGAACG | 0.673
GUUCCGUUGGCGUAAUGGUAACGCGUCUCACUCCUAAGGAGAAACCUGCGGGUUCGAGUCCCGUACGGAACG | ≤ 0.5
GUUCCGUUGGCGUAAUGGUAACGCGUCUCACUCCUAAGGAGAAGAUUGCGGCUUCGAGUCCCGUAUGGAACG | ≤ 0.5
GUUCCGUUGGCGUAAUGGUAACGCGUCUCACUCCUAAGGAGAAGACUGCGGGUUCGAGUCCAGUACGGAGCG | 0.547
GUUCCGUUGGCGUAAUGGUAACGCGUCUCACUCCUAAGGAGAAGAUUGCGGGUUCGAGUCCCGUACGGAACG | 0.939
GUUCCGUUGGCGUAAUGGUAACGCGUCUCACUCCUAAGGAACAGACUGCCGGUUCGAGUCCCGUACGGAGCG | ≤ 0.5
GUUCCGUUGGCGUAAUGGUAACGCGUCUCACUCCUAAGCAGAAGACUGCGGGUUCGGGUCCCGUACGGAACG | ≤ 0.5
